Results published in ChEMBL document CHEMBL1154675, “Identification of death-associated protein kinases inhibitors using structure-based virtual screening” (J Med Chem, 2009).
One block for each compound: values may come before it. Calls of active or inactive are those of the source. The rule behind the calls is not given here.

Key:
[1] = target: T1, Death-associated protein kinase 3 (Homo sapiens, UniProt O43293); assay: Inhibition of DAPK3 at 10 uM
Method in brief: (§1)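 Single-concentration screen of recombinant DAPK3 in the standard Z'-LYTE Ser/Thr 13 peptide reaction: peptide substrate and ATP in 50 mM HEPES pH 7.4, 10 mM MgCl2, 0.01% Brij-35, 0.5% DMSO. Percent inhibition of enzyme activity was read at the stated final compound concentration.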
Target sequence in this assay (O43293 whole entry, looked up): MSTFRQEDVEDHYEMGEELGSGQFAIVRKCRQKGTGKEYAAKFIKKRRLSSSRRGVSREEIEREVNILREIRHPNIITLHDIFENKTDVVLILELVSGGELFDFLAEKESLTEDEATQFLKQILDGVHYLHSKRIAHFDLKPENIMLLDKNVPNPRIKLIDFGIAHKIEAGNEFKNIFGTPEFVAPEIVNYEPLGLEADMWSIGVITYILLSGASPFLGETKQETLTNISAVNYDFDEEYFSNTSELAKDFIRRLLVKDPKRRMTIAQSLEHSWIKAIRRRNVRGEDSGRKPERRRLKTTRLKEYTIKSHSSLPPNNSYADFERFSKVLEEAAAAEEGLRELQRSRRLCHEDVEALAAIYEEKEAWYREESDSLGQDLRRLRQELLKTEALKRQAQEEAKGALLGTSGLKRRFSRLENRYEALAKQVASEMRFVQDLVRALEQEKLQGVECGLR

[2] = target: T1, Death-associated protein kinase 3; assay: Inhibition of DAPK3 at 1 uM; method in brief: as §1
Target sequence in this assay (O43293 whole entry, looked up): as above

[3] = target: Vascular endothelial growth factor receptor 2 (Homo sapiens, UniProt P35968); assay: Inhibition of KDR
Sequence of Vascular endothelial growth factor receptor 2 (P35968 whole entry): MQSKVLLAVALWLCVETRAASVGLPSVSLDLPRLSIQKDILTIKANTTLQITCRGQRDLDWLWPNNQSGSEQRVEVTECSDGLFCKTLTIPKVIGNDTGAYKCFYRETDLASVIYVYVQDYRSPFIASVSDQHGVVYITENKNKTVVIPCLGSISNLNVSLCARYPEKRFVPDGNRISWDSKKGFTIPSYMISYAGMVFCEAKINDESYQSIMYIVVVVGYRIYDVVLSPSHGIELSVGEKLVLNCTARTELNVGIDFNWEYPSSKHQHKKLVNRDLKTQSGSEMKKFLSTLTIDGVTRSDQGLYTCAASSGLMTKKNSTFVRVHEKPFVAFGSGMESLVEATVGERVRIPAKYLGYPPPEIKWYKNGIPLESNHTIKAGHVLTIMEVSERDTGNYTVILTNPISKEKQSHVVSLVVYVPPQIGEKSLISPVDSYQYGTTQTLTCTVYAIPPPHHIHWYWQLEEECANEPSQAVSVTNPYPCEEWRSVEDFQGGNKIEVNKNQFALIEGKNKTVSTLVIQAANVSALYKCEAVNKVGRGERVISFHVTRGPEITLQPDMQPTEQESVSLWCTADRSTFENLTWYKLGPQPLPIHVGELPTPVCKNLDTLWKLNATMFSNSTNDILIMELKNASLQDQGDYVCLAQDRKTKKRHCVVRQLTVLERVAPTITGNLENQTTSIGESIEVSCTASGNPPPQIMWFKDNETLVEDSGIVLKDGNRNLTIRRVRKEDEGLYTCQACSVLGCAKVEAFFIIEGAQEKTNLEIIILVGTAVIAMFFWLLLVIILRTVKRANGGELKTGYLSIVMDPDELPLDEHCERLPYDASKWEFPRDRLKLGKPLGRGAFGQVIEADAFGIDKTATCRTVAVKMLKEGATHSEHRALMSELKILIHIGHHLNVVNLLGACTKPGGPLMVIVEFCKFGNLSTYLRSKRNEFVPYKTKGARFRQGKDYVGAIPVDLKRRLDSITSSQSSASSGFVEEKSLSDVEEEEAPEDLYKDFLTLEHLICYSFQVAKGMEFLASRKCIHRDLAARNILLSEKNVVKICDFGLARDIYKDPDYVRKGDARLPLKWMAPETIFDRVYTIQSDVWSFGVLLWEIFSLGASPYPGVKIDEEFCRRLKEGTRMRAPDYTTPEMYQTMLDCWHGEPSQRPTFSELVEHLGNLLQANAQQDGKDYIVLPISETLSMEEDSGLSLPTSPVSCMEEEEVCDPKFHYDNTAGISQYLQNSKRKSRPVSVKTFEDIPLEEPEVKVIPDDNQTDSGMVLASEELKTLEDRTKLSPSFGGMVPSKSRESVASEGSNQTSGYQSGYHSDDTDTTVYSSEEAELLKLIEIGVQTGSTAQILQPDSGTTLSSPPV
Method in brief: (§2)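 Selectivity panel run with ProfilerPro kinase kits following the kit protocol. Activity against each kinase was reported as an IC50 range: below 1 μM, between 1 and 10 μM, or above 10 μM.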

[4] = target: Tyrosine-protein kinase SYK (Homo sapiens) (UniProt P43405); assay: Inhibition of SYK at 10 uM
[5] = target: Mitogen-activated protein kinase 14 (Homo sapiens) (UniProt Q16539); assay: Inhibition of p38alpha at 10 uM
Sequence of Mitogen-activated protein kinase 14 (Homo sapiens) (Q16539 whole entry): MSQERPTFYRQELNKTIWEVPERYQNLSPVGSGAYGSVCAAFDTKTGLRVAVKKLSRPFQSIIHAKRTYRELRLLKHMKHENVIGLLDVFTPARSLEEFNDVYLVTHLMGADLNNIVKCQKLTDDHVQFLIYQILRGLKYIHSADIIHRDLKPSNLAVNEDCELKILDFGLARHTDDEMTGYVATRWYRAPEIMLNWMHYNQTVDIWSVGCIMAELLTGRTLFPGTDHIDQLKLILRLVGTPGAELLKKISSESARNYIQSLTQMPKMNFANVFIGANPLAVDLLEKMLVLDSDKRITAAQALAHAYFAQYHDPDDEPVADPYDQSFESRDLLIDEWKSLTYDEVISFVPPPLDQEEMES

[6] = target: MAP kinase-activated protein kinase 2 (Homo sapiens) (UniProt P49137); assay: Inhibition of MAPKAPK2 at 10 uM; method in brief: as §2
[7] = target: Serine/threonine-protein kinase Sgk1 (Homo sapiens, UniProt O00141); assay: Inhibition of SGK1; method in brief: as §2
[8] = Inhibition of p70S6K
Method in brief: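 Selectivity panel of kinases run with a commercial profiling kit according to the kit protocol. Inhibition is reported only as IC50 bands: below 1 μM, 1–10 μM, or above 10 μM.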

[9] = target: Rho-associated protein kinase 2 (Homo sapiens) (UniProt O75116); assay: Inhibition of ROCK2 at 10 uM
[10] = Inhibition of CAMK2 at 10 uM
[11] = target: Tyrosine-protein kinase Lck (Homo sapiens) (UniProt P06239); assay: Inhibition of LCK at 10 uM; method in brief: as §2
[12] = target: RAC-beta serine/threonine-protein kinase (Homo sapiens) (UniProt P31751); assay: Inhibition of AKT2 at 10 uM
[13] = Inhibition of AMPK at 10 uM
[14] = target: MAP kinase-activated protein kinase 5 (Homo sapiens) (UniProt Q8IW41); assay: Inhibition of PRAK at 10 uM; method in brief: as §2
[15] = target: Protein kinase C beta type (Homo sapiens) (UniProt P05771); assay: Inhibition of PKCbeta2 at 10 uM
[16] = target: Ribosomal protein S6 kinase alpha-5 (Homo sapiens) (UniProt O75582); assay: Inhibition of MSK1 at 10 uM; method in brief: as §2
[17] = target: Insulin receptor (Homo sapiens) (UniProt P06213); assay: Inhibition of INSR at 10 uM
[18] = target: Casein kinase I isoform delta (Homo sapiens, UniProt P48730); assay: Inhibition of CK1delta; method in brief: as §2
[19] = target: Glycogen synthase kinase-3 beta (Homo sapiens) (UniProt P49841); assay: Inhibition of GSK3-beta at 10 uM
[20] = target: Serine/threonine-protein kinase MARK1 (Homo sapiens) (UniProt Q9P0L2); assay: Inhibition of MARK1 at 10 uM
[21] = target: Serine/threonine-protein kinase PAK 2 (Homo sapiens) (UniProt Q13177); assay: Inhibition of PAK2 at 10 uM
[22] = target: Dual specificity tyrosine-phosphorylation-regulated kinase 1A (Homo sapiens, UniProt Q13627); assay: Inhibition of […]; method in brief: as §2
[23] = target: Interleukin-1 receptor-associated kinase 4 (Homo sapiens) (UniProt Q9NWZ3); assay: Inhibition of IRAK4 at 10 uM; method in brief: as §2
[24] = target: Tyrosine-protein kinase Fyn (Homo sapiens) (UniProt P06241); assay: Inhibition of FYN at 10 uM; method in brief: as §2
[25] = target: Proto-oncogene tyrosine-protein kinase Src (Homo sapiens) (UniProt P12931); assay: Inhibition of SRC at 10 uM
[26] = target: Serine/threonine-protein kinase 3 (Homo sapiens) (UniProt Q13188); assay: Inhibition of MST2 at 10 uM; method in brief: as §2
[27] = target: T1, Death-associated protein kinase 3; assay: Inhibition of DAPK3
Method in brief: (§3)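 IC50 runs used the Z'-LYTE Ser/Thr 13 peptide format. Human recombinant DAPK1 was at 2.6 μg/mL final; DAPK3 was recombinant. Each kinase was incubated with 10 μM ATP and a range of inhibitor concentrations in 50 mM HEPES pH 7.4, 10 mM MgCl2, 0.01% Brij-35, 0.5% DMSO, with peptide substrate.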
Target sequence in this assay (O43293 whole entry): as the sequence (O43293 whole entry, looked up) above

[28] = target: Mitogen-activated protein kinase 1 (Homo sapiens, UniProt P28482); assay: Inhibition of Erk2; method in brief: as §2
Sequence of Mitogen-activated protein kinase 1 (P28482 whole entry): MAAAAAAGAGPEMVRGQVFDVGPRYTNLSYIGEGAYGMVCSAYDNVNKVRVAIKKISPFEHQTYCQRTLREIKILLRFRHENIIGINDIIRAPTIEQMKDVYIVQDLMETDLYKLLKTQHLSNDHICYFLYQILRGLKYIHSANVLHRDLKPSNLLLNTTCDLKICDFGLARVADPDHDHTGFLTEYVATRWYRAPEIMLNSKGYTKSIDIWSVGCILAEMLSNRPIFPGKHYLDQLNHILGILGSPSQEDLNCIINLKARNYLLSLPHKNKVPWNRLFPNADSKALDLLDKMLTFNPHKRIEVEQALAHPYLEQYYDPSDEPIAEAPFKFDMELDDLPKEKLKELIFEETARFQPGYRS

[29] = target: Calcium/calmodulin-dependent protein kinase type IV (Homo sapiens) (UniProt Q16566); assay: Inhibition of CAMK4 at 10 uM; method in brief: as §2
[30] = target: RAC-alpha serine/threonine-protein kinase (Homo sapiens) (UniProt P31749); assay: Inhibition of AKT1 at 10 uM
[31] = target: Ribosomal protein S6 kinase alpha-1 (Homo sapiens) (UniProt Q15418); assay: Inhibition of RSK1 at 10 uM; method in brief: as §2
[32] = target: RAF proto-oncogene serine/threonine-protein kinase (Homo sapiens) (UniProt P04049); assay: Inhibition of c-Raf at 10 uM
[33] = target: Serine/threonine-protein kinase pim-2 (Homo sapiens) (UniProt Q9P1W9); assay: Inhibition of PIM2 at 10 uM
[34] = target: Cyclin-dependent kinase 2 (Homo sapiens) (UniProt P24941); assay: Inhibition of CDK2 at 10 uM; method in brief: as §2
[35] = target: Serine/threonine-protein kinase Chk2 (Homo sapiens) (UniProt O96017); assay: Inhibition of CHK2 at 10 uM; method in brief: as §2
[36] = target: Tyrosine-protein kinase BTK (Homo sapiens) (UniProt Q06187); assay: Inhibition of BTK at 10 uM; method in brief: as §2
[37] = target: Hepatocyte growth factor receptor (Homo sapiens) (UniProt P08581); assay: Inhibition of MET at 10 uM; method in brief: as §2
Sequence of Hepatocyte growth factor receptor (Homo sapiens) (P08581 whole entry): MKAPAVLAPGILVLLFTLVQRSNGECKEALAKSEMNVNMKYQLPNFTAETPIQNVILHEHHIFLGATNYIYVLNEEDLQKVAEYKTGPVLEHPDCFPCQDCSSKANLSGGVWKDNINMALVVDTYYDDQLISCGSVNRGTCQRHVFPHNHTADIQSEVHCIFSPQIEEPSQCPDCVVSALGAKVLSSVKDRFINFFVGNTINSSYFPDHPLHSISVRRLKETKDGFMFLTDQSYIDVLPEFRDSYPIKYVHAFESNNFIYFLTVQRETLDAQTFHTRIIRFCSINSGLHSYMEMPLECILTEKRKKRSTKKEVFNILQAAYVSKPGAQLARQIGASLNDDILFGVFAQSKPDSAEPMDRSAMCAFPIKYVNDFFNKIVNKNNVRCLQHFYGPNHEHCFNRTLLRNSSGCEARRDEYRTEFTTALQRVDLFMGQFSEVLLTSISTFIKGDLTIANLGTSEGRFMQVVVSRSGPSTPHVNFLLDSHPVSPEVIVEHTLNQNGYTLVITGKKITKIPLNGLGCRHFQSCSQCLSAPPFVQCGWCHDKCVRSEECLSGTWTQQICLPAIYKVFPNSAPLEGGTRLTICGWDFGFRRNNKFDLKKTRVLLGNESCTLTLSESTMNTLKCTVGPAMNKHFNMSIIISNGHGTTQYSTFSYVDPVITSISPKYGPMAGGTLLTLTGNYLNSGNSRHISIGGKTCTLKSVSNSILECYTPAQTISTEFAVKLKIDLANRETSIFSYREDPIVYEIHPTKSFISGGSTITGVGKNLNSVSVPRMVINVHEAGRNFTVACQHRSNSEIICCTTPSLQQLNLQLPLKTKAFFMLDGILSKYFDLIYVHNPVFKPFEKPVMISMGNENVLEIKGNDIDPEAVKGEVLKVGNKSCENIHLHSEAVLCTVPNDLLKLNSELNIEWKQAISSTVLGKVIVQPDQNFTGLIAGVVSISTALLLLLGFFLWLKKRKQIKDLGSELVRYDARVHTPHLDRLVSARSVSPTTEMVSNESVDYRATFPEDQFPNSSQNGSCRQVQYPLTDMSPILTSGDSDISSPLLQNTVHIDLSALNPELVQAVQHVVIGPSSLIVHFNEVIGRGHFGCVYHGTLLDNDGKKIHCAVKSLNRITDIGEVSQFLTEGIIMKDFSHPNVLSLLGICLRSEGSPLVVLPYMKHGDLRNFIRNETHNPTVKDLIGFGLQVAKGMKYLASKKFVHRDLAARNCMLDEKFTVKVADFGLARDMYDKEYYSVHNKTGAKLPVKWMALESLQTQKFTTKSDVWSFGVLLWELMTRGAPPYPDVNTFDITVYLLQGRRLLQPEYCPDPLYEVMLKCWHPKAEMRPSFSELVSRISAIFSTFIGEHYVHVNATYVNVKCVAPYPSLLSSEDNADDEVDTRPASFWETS

[38] = target: Protein kinase C zeta type (Homo sapiens) (UniProt Q05513); assay: Inhibition of PKCzeta at 10 uM
[39] = target: Tyrosine-protein kinase Lyn (Homo sapiens) (UniProt P07948); assay: Inhibition of LYN at 10 uM; method in brief: as §2
Sequence of Tyrosine-protein kinase Lyn (Homo sapiens) (P07948 2-512 limits assumed): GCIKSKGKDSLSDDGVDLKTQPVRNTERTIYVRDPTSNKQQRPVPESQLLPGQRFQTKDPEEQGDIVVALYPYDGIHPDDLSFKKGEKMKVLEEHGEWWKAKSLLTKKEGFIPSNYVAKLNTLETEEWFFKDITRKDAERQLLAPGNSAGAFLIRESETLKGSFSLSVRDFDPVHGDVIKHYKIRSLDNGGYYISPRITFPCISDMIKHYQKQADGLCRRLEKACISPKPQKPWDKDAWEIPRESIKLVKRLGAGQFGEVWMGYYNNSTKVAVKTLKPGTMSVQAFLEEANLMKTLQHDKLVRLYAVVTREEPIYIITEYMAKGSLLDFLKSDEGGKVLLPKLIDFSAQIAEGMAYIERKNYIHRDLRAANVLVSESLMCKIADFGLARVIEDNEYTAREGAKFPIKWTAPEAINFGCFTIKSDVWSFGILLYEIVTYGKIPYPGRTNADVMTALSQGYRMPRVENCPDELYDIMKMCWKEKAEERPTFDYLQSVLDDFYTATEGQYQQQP

[40] = target: Serine/threonine-protein kinase D2 (Homo sapiens) (UniProt Q9BZL6); assay: Inhibition of PKD2 at 10 uM
[41] = target: Death-associated protein kinase 1 (Homo sapiens, UniProt P53355); assay: Inhibition of DAPK1; method in brief: as §3
[42] = target: Serine/threonine-protein kinase Chk1 (Homo sapiens) (UniProt O14757); assay: Inhibition of CHK1 at 10 uM; method in brief: as §2
[43] = target: Receptor-type tyrosine-protein kinase FLT3 (Homo sapiens) (UniProt P36888); assay: Inhibition of FLT3 at 10 uM
[44] = target: Aurora kinase A (Homo sapiens) (UniProt O14965); assay: Inhibition of AurA at 10 uM
Sequence of Aurora kinase A (Homo sapiens) (O14965 whole entry): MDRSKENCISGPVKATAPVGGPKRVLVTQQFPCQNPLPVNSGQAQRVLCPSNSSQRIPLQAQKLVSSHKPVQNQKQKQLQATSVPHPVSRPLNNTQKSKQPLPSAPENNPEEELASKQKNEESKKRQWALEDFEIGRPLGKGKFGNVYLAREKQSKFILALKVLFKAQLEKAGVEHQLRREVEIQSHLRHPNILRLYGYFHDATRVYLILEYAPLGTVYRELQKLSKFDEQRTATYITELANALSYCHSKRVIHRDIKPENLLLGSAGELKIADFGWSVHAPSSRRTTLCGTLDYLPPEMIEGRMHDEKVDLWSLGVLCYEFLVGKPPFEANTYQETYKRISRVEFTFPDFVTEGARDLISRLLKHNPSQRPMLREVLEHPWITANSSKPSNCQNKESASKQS

[45] = Inhibition of PKGalpha at 10 uM
[46] = target: Insulin-like growth factor 1 receptor (Homo sapiens) (UniProt P08069); assay: Inhibition of IGF1R at 10 uM
[47] = target: Fibroblast growth factor receptor 1 (Homo sapiens, UniProt P11362); assay: Inhibition of FGFR1; method in brief: as §2
[48] = Inhibition of PKA at 10 uM
[49] = target: Mitogen-activated protein kinase kinase kinase kinase 4 (Homo sapiens) (UniProt O95819); assay: Inhibition of HGK at 10 uM
[50] = target: Tyrosine-protein kinase ABL1 (Homo sapiens) (UniProt P00519); assay: Inhibition of ABL at 10 uM
[51] = target: Mitogen-activated protein kinase 3 (Homo sapiens) (UniProt P27361); assay: Inhibition of Erk1 at 10 uM
[52] = target: MAP/microtubule affinity-regulating kinase 3 (Homo sapiens) (UniProt P27448); assay: Inhibition of c-TAK1 at 10 uM; method in brief: as §2

Structure (SMILES): Cc1cccc2c(C(=O)O)cc(-c3ccncc3)nc12
inhibition [1]: 72%
inhibition [2]: 2%

Structure (SMILES): O=C1OC(c2cccc(Cl)c2[N+](=O)[O-])=N/C1=C\c1cccnc1
inhibition [1]: 58%
inhibition [2]: 3%

Structure (SMILES): Cc1ccc2nc(-c3ccncc3)cc(C(=O)O)c2c1
inhibition [1]: 58%
inhibition [2]: 3%

Structure (SMILES): Cc1c(O)ccc2c(CN3CCN(C)CC3)cc(=O)oc12
inhibition [1]: 54%
inhibition [2]: 12%

Structure (SMILES): Cc1ccccc1C1=N/C(=C\c2cccnc2)C(=O)O1
inhibition [1]: 58%
inhibition [2]: 3%

IC50 [3]: > 10 µM
inhibition [4]: inactive
inhibition [5]: inactive
inhibition [6]: inactive
IC50 [7]: > 10 µM
IC50 [8]: < 10 µM
inhibition [9]: inactive
inhibition [10]: inactive
inhibition [11]: inactive
inhibition [12]: inactive
inhibition [13]: inactive
inhibition [14]: inactive
inhibition [15]: inactive
inhibition [16]: inactive
inhibition [17]: inactive
IC50 [18]: > 10 µM
inhibition [19]: inactive
inhibition [20]: inactive
inhibition [21]: inactive
IC50 [22]: > 10 µM
inhibition [23]: inactive
inhibition [24]: inactive
inhibition [25]: inactive
inhibition [26]: inactive
IC50 [28]: > 10 µM
inhibition [29]: inactive
inhibition [30]: inactive
inhibition [31]: inactive
inhibition [32]: inactive
inhibition [33]: inactive
inhibition [34]: inactive
inhibition [35]: inactive
inhibition [36]: inactive
inhibition [37]: inactive
inhibition [38]: inactive
inhibition [39]: inactive
inhibition [40]: inactive
inhibition [42]: inactive
inhibition [43]: inactive
inhibition [44]: inactive
inhibition [45]: inactive
inhibition [46]: inactive
IC50 [47]: > 10 µM
inhibition [48]: inactive
inhibition [49]: inactive
inhibition [50]: inactive
inhibition [51]: inactive
inhibition [52]: inactive
Structure (SMILES): O=C1OC(/C=C/c2ccccc2)=NC/1=C\c1cccnc1
inhibition [1]: 58%
IC50 [27]: < 1000 nM
inhibition [2]: 3%
IC50 [41]: < 1000 nM

Structure (SMILES): O=C1OC(c2ccccc2)=N/C1=C\c1cccnc1
inhibition [1]: 84%
inhibition [2]: 71%

Structure (SMILES): O=C1OC(C23CC4CC(CC(C4)C2)C3)=N/C1=C\c1cccnc1
inhibition [1]: 58%
inhibition [2]: 3%
